According to ChEMBL document CHEMBL4411261, “Down-Regulation of the Androgen Receptor by G-Quadruplex Ligands Sensitizes Castration-Resistant Prostate Cancer Cells to Enzalutamide” (J Med Chem, 2018):
Activity calls are given as the source filed them. The calls are words filed in the database; no cut-off is given here.

Experiments:
[1] = Stabilization of 5'-FAM/3'-TAMRA labelled CTATAGCGCGCTATAG dsDNA (unknown origin) assessed as change in melting temperature t1/2 at 1 uM after 16 hrs in presence of 100 mM K+ by FRET assay
Method in brief: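 FRET melting: FAM/TAMRA dual-labelled oligos (0.25 μM) folded in 10 mM lithium cacodylate pH 7.4 with 100 mM KCl (95 °C 5 min, cooled 4 h); ligand added at 1 μM final, 16 h room temperature. FAM emission followed 30−95 °C at 1 °C/min; curves normalized 0 to 1, T1/2 at 0.5 fraction.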

Quadruplex DNA [2] = assay: Binding affinity to 5'-Biotinylated-AR1 G-quadruplex oligonucleotide (unknown origin) by SPR analysis; format: nucleic-acid assay
Method in brief: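 SPR on streptavidin chip; 5′-biotinylated oligo folded by heating 95 °C 5 min in 10 mM lithium cacodylate, 150 mM KCl, then immobilized at 30 nM to about 600 RU; empty reference cell. Compound 0.7−400 nM in HEPES-KCl (pH 7.4, 0.15 M KCl, 3 mM EDTA) at 40 °C, 40 μL/min, 260 s contact, 600 s dissociation; glycine pH 2.0 regeneration; steady-state affinity fit; at least two independent runs.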

Quadruplex DNA [3] = assay: Binding affinity to 5'-Biotinylated-AR1 G-quadruplex oligonucleotide (unknown origin) by SPR analysis relative to control; format: nucleic-acid assay
PC-3 = assay: Cytotoxicity against human PC3 cells assessed as reduction in cell viability after 48 hrs by MTS assay; format: functional, cell-based; details: PC-3, 48 h
Method in brief: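 Cells kept in RPMI-1640 with 10% fetal calf serum, 37 °C, 5% CO2. Seeded, after 24 h treated with 0.0001, 0.001, 0.01, 0.1, 1 and 10 μM compound (DMSO stocks freshly diluted in medium) for 48 h. MTS added 4 h, absorbance 490 nm; IC50 from curves of % viability inhibition versus DMSO-treated cells against log concentration.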

[4] = Drug uptake in human PC3 cells at 160 nM after 24 hrs by DAPI staining-based fluorescence microscopic analysis; format: ADME, cell-based; details: pc-3, 24 h, 0.16 µM
[5] = Drug uptake in human 22Rv1 cells expressing full length androgen receptor H875Y point mutant at 160 nM after 24 hrs by DAPI staining-based fluorescence microscopic analysis; format: ADME, cell-based; details: cwr22r, 0.16 µM
Quadruplex DNA [6] = assay: Stabilization of AR G-quadruplex oligonucleotide in human 22Rv1 cells assessed as reduction in AR-FL protein level at IC50 after 48 hrs by Western immunoblot assay; format: cell-based
Quadruplex DNA [7] = assay: Stabilization of AR G-quadruplex oligonucleotide in human LNCAP cells assessed as reduction in AR mRNA expression at IC50 after 48 hrs by RT-PCR analysis; format: cell-based
Method in brief: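 Cells grown in RPMI-1640 with 10% fetal calf serum, 37 °C, 5% CO2, treated at an equitoxic concentration. Transcripts quantified by TaqMan real-time RT-PCR, normalized to RNaseP, expressed as relative quantity versus untreated cells (calibrator) by the 2−ΔΔCt method.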

[8] = Stabilization of AGTGAGAGTGAGAGAGAGAGTGAGAGTGAGAGTGA/TCACTCTCACTCTCACTCTCTCTCTCACTCTCACT dsDNA (unknown origin) assessed as change in melting temperature at 16 uM after 16 hrs in presence of 100 mM K+ by CD spectra analysis
Method in brief: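 CD: oligos at 4 μM final in 10 mM lithium cacodylate pH 7.4, 100 mM KCl, annealed 95 °C 5 min then 4 h room temperature; duplex from equimolar strands. Ligand 16 μM final, 16 h room temperature. Spectra 230−320 nm, 5 mm cell, two scans averaged at 20 °C, buffer-subtracted; melting from spectra 20−90 °C in 5 °C steps.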

Quadruplex DNA [9] = assay: (§1) Stabilization of AR1 template G-quadruplex DNA (unknown origin) assessed as inhibition of polymerase progression at G4 site by measuring reduction in full length amplified product using GGCAAAAAGCAGCTGCTTATATGCAG as primer at 12.5 to 200 nM after 30 mins in presence of 5'-end labeled [gamma32P]ATP by phosphorimaging based taq polymerase stop assay; format: nucleic-acid assay
Method in brief: (§2)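 Primer 5′-labeled with [γ-32P]ATP by T4 polynucleotide kinase, 37 °C, 30 min. Labeled primer (72 nM final) annealed to template (36 nM final) in 10 mM lithium cacodylate pH 7.4, with or without 10 mM KCl, by heating at 95 °C for 5 min then slow cooling.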

[10] = as §1, with “TTTTTAGTGAGAGTGAGAGAGAGAGTGAGAGTGAGAGTGATTTTTCTGCATATAAGCAGCTGCTTTTTGCC” for “AR1 template G-quadruplex”; method in brief: as §2
Quadruplex DNA [11] = assay: Stabilization of AR G-quadruplex oligonucleotide in human 22Rv1 cells assessed as down-regulation of MAX mRNA expression at IC50 after 48 hrs by RT-PCR analysis; format: cell-based
Method in brief: (§3)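 Transcripts quantified by TaqMan real-time PCR with RNaseP as normalizer; relative quantity versus untreated cells by the 2−ΔΔCt method. Panel genes measured with a 92-gene cancer-mechanism TaqMan array.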

Quadruplex DNA [12] = assay: Stabilization of AR G-quadruplex oligonucleotide in human 22Rv1 cells assessed as up-regulation of WNT1 mRNA expression at IC50 after 48 hrs by RT-PCR analysis; format: cell-based; method in brief: as §3
Quadruplex DNA [13] = assay: Stabilization of AR G-quadruplex oligonucleotide in human PC3 cells assessed as down-regulation of ITGB3 mRNA expression at IC50 after 48 hrs by RT-PCR analysis; format: cell-based
Method in brief: (§4)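 PC-3 cells (RPMI-1640, 10% fetal calf serum) exposed at an equitoxic concentration. Expression of 92 cancer-mechanism genes measured on TaqMan Arrays. Change versus untreated cells computed by 2−ΔΔCt, with RNaseP as normalizer.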

Quadruplex DNA [14] = assay: Stabilization of AR G-quadruplex oligonucleotide in human PC3 cells assessed as down-regulation of MAX mRNA expression at IC50 after 48 hrs by RT-PCR analysis; format: cell-based; method in brief: as §4
Quadruplex DNA [15] = assay: Stabilization of AR G-quadruplex oligonucleotide in human DU145 cells assessed as down-regulation of ITGB3 mRNA expression at IC50 after 48 hrs by RT-PCR analysis; format: cell-based; method in brief: as §3
CWR22R [16] = assay: Synergistic cytotoxicity against human 22Rv1 cells expressing full length androgen receptor H875Y point mutant assessed as reduction in cell viability at 0.001 to 0.1 uM after 72 hrs in presence of Enzalutamide by MTS assay based CI-Fa plot analysis; format: functional
Method in brief: (§5)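 Cells in RPMI-1640 with 10% fetal calf serum were exposed to ligand (0.001−0.1 μM) plus enzalutamide (0.5−50 μM) at a fixed ratio, five concentrations, for 72 h at 37 °C, 5% CO2. Viability read by MTS absorbance at 490 nm after 4 h. Combination index computed at ED50 and ED75 by the Chou–Talalay method.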

DU-145 = assay: Effect on JUN mRNA expression in human DU145 cells at IC50 after 48 hrs by RT-PCR analysis; format: functional, cell-based; method in brief: as §3
CWR22R [17] = assay: Synergistic cytotoxicity against human 22Rv1 cells expressing full length androgen receptor H875Y point mutant assessed as ED50 for Enzalutamide at 0.001 to 0.1 uM after 72 hrs by MTS assay; format: functional; details: 22Rv1, 72 h, read-out: ED50 (the source's name); method in brief: as §5

Q: With `CN(C)CCCn1c(=O)c2ccc3c(=O)n(CCCN(C)C)c(=O)c4c5[nH]c6ccccc6[nH]c5c(c1=O)c2c34.Cl.Cl` as the molecule, how does the ΔTm [1] read?
A: 1 °C

Q: And the Kd (Quadruplex DNA [2])?
A: 17.9 nM

Q: What about the RBA (Quadruplex DNA [3]) of the same molecule?
A: 100%

Q: What about the IC50 (PC-3) of the same molecule?
A: 180 nM

Q: And the Drug uptake [4]?
A: Active

Q: What about the Drug uptake [5] of the same molecule?
A: Active

Q: And the Activity (Quadruplex DNA [6])?
A: Active

Q: And the Activity (Quadruplex DNA [7])?
A: Active

Q: What about the ΔTm [8] of the same molecule?
A: 2.7 °C

Q: And the inhibition (Quadruplex DNA [9])?
A: Active

Q: What about the inhibition [10] of the same molecule?
A: inactive

Q: What about the Activity (Quadruplex DNA [11]) of the same molecule?
A: Active

Q: And the Activity (Quadruplex DNA [12])?
A: Active

Q: And the Activity (Quadruplex DNA [13])?
A: Active

Q: What about the Activity (Quadruplex DNA [14]) of the same molecule?
A: Active

Q: What about the Activity (Quadruplex DNA [15]) of the same molecule?
A: Active

Q: What about the CI (CWR22R [16]) of the same molecule?
A: <0.5

Q: And the Activity (DU-145)?
A: inactive

Q: And the EC50 (CWR22R [17])?
A: 290 nM
